Measurements gathered from unrelated publications.
Compare with care: the assays were run in different laboratories.
Target: D(3) dopamine receptor (DRD3, Homo sapiens, UniProt P35462)
Method: radioligand

| SMILES | effect on | setting | Ki [nM] |
| --- | --- | --- | --- |
| CCOc1c(O)cc(Br)c2c1CN1CCc3cc(OCC(F)F)c(O)cc3[C@@H]1C2 | cell-free assay | – | 1910 |
| Oc1ccc(CCC2=NCCN2CCc2ccccc2)cc1 | ligand displacement | – | 832 |
| C[C@@H]1Cc2ccccc2N1C(=O)NCCCCN(C)[C@@H]1Cc2cccc3[nH]c(=O)n(c23)C1 | ligand displacement | cell membranes | 300 |
| COc1ccc(CCC2=NCCN2CCc2ccccc2)cc1 | ligand displacement | – | > 10000 |
| COc1ccccc1N1CCN(CCCCNC(=O)c2cc3cc(OCCF)ccc3[nH]2)CC1 | cell-free assay | – | 0.4 |
| CN(C[C@@H]1C[C@H]1CCNC(=O)c1cc2ccccc2[nH]1)[C@@H]1Cc2cccc3[nH]c(=O)n(c23)C1 | ligand displacement | cell membranes | 54.6 |
| O=C1c2ccccc2CCN1CCCCN1CCN(c2cccc(Cl)c2Cl)CC1 | ligand displacement | – | 1 |
| CCCCN1CCC(COC(=O)c2ccc(N)c(OCF)c2)CC1 | cell-free assay | – | 3090 |
| COc1ccc2c(c1)C(=O)N(CCN1CCN(c3ccccc3OC)CC1)C2 | ligand displacement | – | 208 |
| CC1Cc2ccccc2N1C(=O)NCCCCN(C)[C@H]1CNc2ccccc2C1 (stereo partly drawn) | ligand displacement | cell membranes | 274 |
| CCN(CC)c1ccc(C2Nc3ccc(C(=O)c4ccccc4)cc3NC3=C2C(=O)CC(C)(C)C3)cc1 (stereo not drawn) | cell-free assay | – | > 10000 |
| Oc1cccc(CCC2=NCCN2CCc2ccccc2)c1 | ligand displacement | – | > 10000 |
